Measured values published in ChEMBL document CHEMBL4024762, “Discovery of N-(3-Carbamoyl-5,5,7,7-tetramethyl-5,7-dihydro-4H-thieno[2,3-c]pyran-2-yl)-lH-pyrazole-5-carboxamide (GLPG1837), a Novel Potentiator Which Can Open Class III Mutant Cystic Fibrosis Transmembrane Conductance Regulator (CFTR) Channels to a High Extent” (J Med Chem, 2018).

Experiments:
[1] = molecular target: Cystic fibrosis transmembrane conductance regulator (Homo sapiens, UniProt P13569, F508DEL); test: (§1) Potentiation of CFTR F508del mutant (unknown origin) expressed in human CFBE41o cells incubated for 10 mins in presence of forskolin measured for 7 secs by YFP halide assay; type: cell-based
Sequence of Cystic fibrosis transmembrane conductance regulator (Homo sapiens, UniProt P13569, F508DEL) (P13569 as listed by the source): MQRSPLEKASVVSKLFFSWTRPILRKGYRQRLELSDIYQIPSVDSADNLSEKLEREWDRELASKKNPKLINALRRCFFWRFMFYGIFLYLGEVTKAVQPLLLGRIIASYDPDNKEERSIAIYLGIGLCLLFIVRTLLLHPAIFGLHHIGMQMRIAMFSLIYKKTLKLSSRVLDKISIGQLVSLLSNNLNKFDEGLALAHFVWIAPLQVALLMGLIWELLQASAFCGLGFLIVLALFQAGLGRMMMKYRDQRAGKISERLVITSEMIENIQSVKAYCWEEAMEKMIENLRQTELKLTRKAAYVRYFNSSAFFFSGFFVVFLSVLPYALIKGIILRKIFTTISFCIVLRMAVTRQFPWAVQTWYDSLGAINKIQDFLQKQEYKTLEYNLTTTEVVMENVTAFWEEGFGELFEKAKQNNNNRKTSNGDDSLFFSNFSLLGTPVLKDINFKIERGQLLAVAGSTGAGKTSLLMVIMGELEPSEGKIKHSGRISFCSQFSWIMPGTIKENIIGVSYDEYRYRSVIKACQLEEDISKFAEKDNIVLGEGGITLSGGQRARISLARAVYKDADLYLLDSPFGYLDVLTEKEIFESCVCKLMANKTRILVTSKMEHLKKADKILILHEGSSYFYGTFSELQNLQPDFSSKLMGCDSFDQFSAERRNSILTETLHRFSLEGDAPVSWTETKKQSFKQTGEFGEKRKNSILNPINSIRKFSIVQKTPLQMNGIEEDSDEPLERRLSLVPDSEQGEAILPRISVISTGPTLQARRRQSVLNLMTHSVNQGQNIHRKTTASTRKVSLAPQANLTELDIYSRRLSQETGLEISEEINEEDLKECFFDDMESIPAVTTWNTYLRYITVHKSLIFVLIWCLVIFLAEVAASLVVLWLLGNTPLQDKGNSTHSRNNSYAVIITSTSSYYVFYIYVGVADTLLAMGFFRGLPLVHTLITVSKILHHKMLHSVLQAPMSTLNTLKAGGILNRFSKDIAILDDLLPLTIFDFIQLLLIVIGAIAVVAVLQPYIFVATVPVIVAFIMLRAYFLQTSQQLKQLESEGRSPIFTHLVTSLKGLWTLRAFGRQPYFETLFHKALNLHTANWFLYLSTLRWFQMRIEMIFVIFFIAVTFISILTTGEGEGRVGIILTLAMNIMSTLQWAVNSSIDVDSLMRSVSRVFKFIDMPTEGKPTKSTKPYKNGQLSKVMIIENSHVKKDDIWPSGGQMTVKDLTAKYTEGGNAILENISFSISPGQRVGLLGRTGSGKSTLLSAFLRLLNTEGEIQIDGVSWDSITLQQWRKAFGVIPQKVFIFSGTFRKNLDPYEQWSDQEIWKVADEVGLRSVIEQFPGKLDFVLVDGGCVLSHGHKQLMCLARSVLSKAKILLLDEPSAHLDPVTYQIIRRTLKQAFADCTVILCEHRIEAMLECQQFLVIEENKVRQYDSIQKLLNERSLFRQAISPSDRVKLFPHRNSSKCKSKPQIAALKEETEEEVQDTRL
Method in brief: (§2)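 CFBE41o- cells (CF bronchial line) transduced by adenovirus with F508del CFTR and YFP (H148Q/I152L/F47L). Cells held 24 h at 27°C, then treated 10 min at room temperature with 10 µM forskolin plus potentiator. YFP fluorescence read for 7 s across addition of NaI buffer (137 mM NaI). Activity = 1-(F/F0).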

[2] = system: Cystic fibrosis transmembrane conductance regulator (Homo sapiens), P13569 [F508del]; test: as §1; type: cell-based; parameters: concentration or dose not given beside the values; method in brief: as §2
Sequence of Cystic fibrosis transmembrane conductance regulator (Homo sapiens), P13569 [F508del] (P13569 as listed by the source): as above

[3] = system: Cystic fibrosis transmembrane conductance regulator (Homo sapiens), P13569 [G551D]; test: (§3) Potentiation of CFTR G551D mutant (unknown origin) expressed in HEK293 cells incubated for 10 mins in presence of forskolin measured for 2 mins by YFP halide assay; type: cell-based; parameters: concentration or dose not given beside the values
Sequence of Cystic fibrosis transmembrane conductance regulator (Homo sapiens), P13569 [G551D] (P13569 whole entry G551D): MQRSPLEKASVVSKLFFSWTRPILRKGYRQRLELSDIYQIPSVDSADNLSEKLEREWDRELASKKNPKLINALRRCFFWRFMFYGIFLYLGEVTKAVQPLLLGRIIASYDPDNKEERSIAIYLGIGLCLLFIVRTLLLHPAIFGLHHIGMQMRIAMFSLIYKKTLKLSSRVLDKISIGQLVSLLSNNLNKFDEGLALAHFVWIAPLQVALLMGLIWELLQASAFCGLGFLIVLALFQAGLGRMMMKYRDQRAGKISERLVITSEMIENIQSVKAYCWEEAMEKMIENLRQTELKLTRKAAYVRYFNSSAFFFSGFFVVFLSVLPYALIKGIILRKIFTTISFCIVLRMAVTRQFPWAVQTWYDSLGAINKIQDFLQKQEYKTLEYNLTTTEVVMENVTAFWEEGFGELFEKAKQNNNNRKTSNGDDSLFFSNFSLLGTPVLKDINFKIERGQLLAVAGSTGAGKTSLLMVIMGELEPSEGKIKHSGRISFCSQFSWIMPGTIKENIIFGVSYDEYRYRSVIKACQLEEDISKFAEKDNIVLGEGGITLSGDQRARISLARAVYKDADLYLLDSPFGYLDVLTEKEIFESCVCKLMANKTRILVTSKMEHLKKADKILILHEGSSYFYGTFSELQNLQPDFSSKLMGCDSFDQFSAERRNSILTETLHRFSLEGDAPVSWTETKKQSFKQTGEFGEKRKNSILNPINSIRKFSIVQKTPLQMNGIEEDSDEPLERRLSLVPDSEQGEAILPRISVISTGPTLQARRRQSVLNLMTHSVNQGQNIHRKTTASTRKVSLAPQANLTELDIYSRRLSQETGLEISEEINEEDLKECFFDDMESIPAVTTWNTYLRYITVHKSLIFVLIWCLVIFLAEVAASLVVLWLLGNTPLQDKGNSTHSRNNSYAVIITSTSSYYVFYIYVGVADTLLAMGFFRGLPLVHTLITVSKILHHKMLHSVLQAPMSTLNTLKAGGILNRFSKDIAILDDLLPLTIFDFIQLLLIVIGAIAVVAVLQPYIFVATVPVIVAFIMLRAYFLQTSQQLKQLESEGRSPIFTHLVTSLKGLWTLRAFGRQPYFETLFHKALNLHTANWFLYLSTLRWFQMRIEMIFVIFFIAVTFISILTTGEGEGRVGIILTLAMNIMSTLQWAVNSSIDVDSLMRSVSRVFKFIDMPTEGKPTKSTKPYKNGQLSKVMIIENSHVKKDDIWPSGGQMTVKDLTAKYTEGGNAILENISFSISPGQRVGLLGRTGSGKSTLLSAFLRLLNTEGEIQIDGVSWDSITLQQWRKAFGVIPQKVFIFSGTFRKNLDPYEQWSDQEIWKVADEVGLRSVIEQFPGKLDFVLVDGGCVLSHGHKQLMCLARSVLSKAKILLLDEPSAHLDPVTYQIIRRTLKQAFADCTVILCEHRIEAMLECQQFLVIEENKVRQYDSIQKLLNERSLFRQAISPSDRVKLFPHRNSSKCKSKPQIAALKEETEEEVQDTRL
Method in brief: (§4)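 HEK293 cells transfected with the mutant CFTR (G551D, G178R, S549N or R117H) and YFP (H148Q/I152L/F47L), seeded directly after transfection, then 24 h at 37°C. Treated 10 min at room temperature with 10 µM forskolin plus potentiator. Fluorescence read for 2 min across addition of NaI buffer (375 mM NaI). Activity = 1-(F/F0).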

[4] = molecular target: Cystic fibrosis transmembrane conductance regulator (Homo sapiens, UniProt P13569, G551D); test: as §3; type: cell-based; method in brief: as §4
Sequence of Cystic fibrosis transmembrane conductance regulator (Homo sapiens, UniProt P13569, G551D) (P13569 whole entry G551D): as above

[5] = Unbound intrinsic clearance in rat microsomes; type: ADME, Microsome
Method in brief: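 Intrinsic clearance in liver microsomes or hepatocytes, corrected for non-specific binding using fraction unbound in microsomes (Fu,mic) or in hepatocyte incubations (Fu,inc).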

Homo sapiens = species on record: Homo sapiens; test: Selectivity ratio of EC50 for CFTR G551D mutant (unknown origin) to EC50 for CFTR F508del mutant (unknown origin)

| Structure (SMILES) | EC50 [1] | Activity [2] | Activity [3] | EC50 [4] | CL free [5] | Ratio EC50 (Homo sapiens) |
| --- | --- | --- | --- | --- | --- | --- |
| CC1(C)Cc2c(sc(NC(=O)c3[nH]ncc3Cl)c2C(N)=O)C(C)(C)O1 | 2 nM | 96% | 77% | – | – | – |
| CC(C)(C)c1cc(C(C)(C)C)c(NC(=O)c2c[nH]c3ccccc3c2=O)cc1O [IVACAFTOR] | 126 nM | 100% | 50% | 1300 nM | – | – |
| NC(=O)c1c(NC(=O)c2ccccc2Cl)sc2c1CCCC2 | 326 nM | 71% | 18% | > 10000 nM | 1400 mL/min/kg | – |
| CC1Cc2c(sc(NC(=O)c3ccccc3O)c2C(N)=O)C(C)O1 (centres undefined) | 4 nM | 98% | 36% | 236 nM | – | – |
| Cc1ccc(C(=O)Nc2sc3c(c2C(N)=O)CCNC3)s1 | – | 3% | – | – | – | – |
| CC1(C)Cc2c(sc(NC(=O)C3CCNC3=O)c2C(N)=O)C(C)(C)O1 (centres undefined) | 101 nM | – | – | – | – | – |
| CC1(C)Cc2c(sc(NC(=O)c3cc(C(F)(F)F)[nH]n3)c2C(N)=O)C(C)(C)O1 | 3 nM | – | – | 130 nM | – | – |
| CC1(C)Cc2c(sc(NC(=O)[C@H](O)C(C)(C)C)c2C(N)=O)C(C)(C)O1 | 127 nM | 95% | 31% | – | – | – |
| CC1(C)Cc2c(sc(NC(=O)c3cccnc3O)c2C(N)=O)C(C)(C)O1 | 190 nM | – | – | – | – | – |
| CC(C)(C)CC(O)C(=O)Nc1sc2c(c1C(N)=O)CC(C)(C)OC2(C)C (centres undefined) | 0.54 nM | 102% | 58% | – | – | 2000 |
| CC1(C)Cc2c(sc(NC(=O)c3ccccc3O)c2C(N)=O)C(C)(C)O1 | 4 nM | 111% | 52% | – | – | – |
| CC1(C)Cc2c(sc(NC(=O)C(C)(C)CO)c2C(N)=O)C(C)(C)O1 | 75 nM | – | – | – | – | – |
| CC1(C)Cc2c(sc(NC(=O)[C@@H](O)C(C)(C)C)c2C(N)=O)C(C)(C)O1 | 2.7 nM | 95% | 50% | 421 nM | – | – |
| CC1(C)Cc2c(sc(NC(=O)c3cn[nH]c3)c2C(N)=O)C(C)(C)O1 | 125 nM | – | – | – | – | – |
| Cc1ccc(C(=O)Nc2sc3c(c2C(N)=O)CCCC3)s1 | 652 nM | 72% | – | – | – | – |
